Measurements from ChEMBL document CHEMBL1629563, “Pharmacokinetic and safety evaluation of BILR 355, a second-generation nonnucleoside reverse transcriptase inhibitor, in healthy volunteers” (Antimicrob Agents Chemother, 2008).

Assays:
[1] = Apparent volume of distribution in terminal phase in healthy human at 37.5 mg, po administered as single dose coadministered with 100 mg of ritonavir; type: ADME, organism-based; details: in vivo, read-out: Vz/F
In short: (§1)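 Healthy male volunteers, fasted overnight, got one oral dose of BILR 355 in PEG solution with 200 ml water. Ritonavir 100 mg was given 10 h before and again with the dose. Plasma was sampled (EDTA) from predose to 144 h and assayed by validated LC-MS/MS. Cmax and Vz/F came from noncompartmental analysis. Vss/F = CL/F·(MRTp.o. − 1/Ka), with Ka from compartmental modelling.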

Homo sapiens [2] = assay: Toxicity in healthy human assessed as occurrence of constipation at 1 mg, po administered as single dose relative to control; type: organism-based; details: in vivo
Homo sapiens [3] = assay: Toxicity in healthy human assessed as occurrence of increase in alanine aminotransferase level at 50 mg, po administered as single dose relative to control; type: organism-based; details: in vivo
Homo sapiens [4] = assay: Toxicity in healthy human assessed as occurrence of maculopapular rash at 1 mg, po administered as single dose relative to control; type: organism-based; details: in vivo
[5] = Apparent oral clearance in healthy human at 87.5 mg, po administered as single dose coadministered with 100 mg of ritonavir; type: ADME, organism-based; details: in vivo
In short: (§2)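 Healthy male volunteers, fasted. Ritonavir 100 mg given 10 h before and again together with single oral BILR 355 in PEG solution. EDTA plasma sampled predose to 144 h. LC-MS/MS assay after protein precipitation. Noncompartmental analysis, AUC by linear up/log down trapezoidal rule; Vss = CL/F·(MRTp.o. − 1/Ka).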

[6] = AUC (0 to last) in healthy human at 75 mg, po administered as single dose; type: ADME, organism-based; set-up: dose 75 mg, time 0 - last, route oral; details: plasma
In short: (§3)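 Healthy male volunteers, six active plus two placebo per dose group, single oral dose in PEG solution with 200 ml water after overnight fast; breakfast 60 to 90 min post-dose. EDTA plasma sampled predose to 144 h. Assayed by validated LC-MS/MS after protein precipitation. Noncompartmental analysis, AUC by linear up/log down trapezoidal rule; Vss = CL/F·(MRTp.o. − 1/Ka).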

Homo sapiens [7] = assay: Ratio of half life in human at 25 mg, po in presence of 100 mg of ritonavir to half life in human at 25 mg, po; type: ADME, organism-based; details: in vivo
[8] = Apparent oral clearance in healthy human at 50 mg, po administered as single dose coadministered with 100 mg of ritonavir; type: ADME, organism-based; details: in vivo; in short: as §2
[9] = Half life in high fat fed healthy human at 50 mg, po administered as single dose coadministered with 100 mg of ritonavir; type: ADME, organism-based; details: in vivo
[10] = AUC (0 to last) in healthy human at 50 mg, po administered as single dose; type: ADME, organism-based; set-up: dose 50 mg, route oral, time 0 - last; details: plasma; in short: as §3
Homo sapiens [11] = assay: Toxicity in healthy human assessed as occurrence of diarrhea at 50 mg, po administered as single dose coadministered with 100 mg of ritonavir; type: organism-based; details: in vivo
[12] = Tmax in healthy human at 75 mg, po administered as single dose; type: ADME, organism-based; details: in vivo
[13] = Tmax in high fat fed healthy human at 50 mg, po administered as single dose coadministered with 100 mg of ritonavir; type: ADME, organism-based; details: in vivo
[14] = Half life in healthy human at 62.5 mg, po administered as single dose coadministered with 100 mg of ritonavir; type: ADME, organism-based; details: in vivo
[15] = AUC (0 to last) in high fat fed healthy human at 50 mg, po administered as single dose coadministered with 100 mg of ritonavir; type: ADME, organism-based; set-up: dose 50 mg, route oral, time 0 - last; details: plasma
In short: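 Fed cohort of 6 healthy men given an FDA-type high-fat breakfast (about 150, 250 and 500 to 600 cal from protein, carbohydrate and fat) 30 min before dosing. Ritonavir 100 mg given 10 h earlier and again with the single oral dose in PEG solution. Plasma sampled to 144 h, LC-MS/MS, noncompartmental analysis.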

Homo sapiens [16] = assay: Toxicity in healthy human assessed as occurrence of frequent bowel movements at 1 mg, po administered as single dose relative to control; type: organism-based; details: in vivo
[17] = Mean residence time in healthy human at 5 mg, po administered as single dose coadministered with 100 mg of ritonavir; type: ADME, organism-based; details: in vivo
[18] = Mean residence time in healthy human at 75 mg, po administered as single dose; type: ADME, organism-based; details: in vivo
Homo sapiens [19] = assay: Ratio of half life in human at 75 mg, po in presence of 100 mg of ritonavir to half life in human at 75 mg, po; type: ADME, organism-based; details: in vivo
[20] = Renal clearance in healthy human at 12.5 mg, po administered as single dose coadministered with 100 mg of ritonavir by high-pressure liquid chromatography-tandem mass spectrometry/mass spectrometry method; type: ADME, organism-based, Kidney; details: in vivo, read-out: CL_renal (converted)
Homo sapiens [21] = assay: Toxicity in healthy human assessed as occurrence of neurological eyelid disorder at 100 mg, po administered as single dose relative to control; type: organism-based; details: in vivo
[22] = Drug excretion in healthy human urine assessed as unchanged drug at 37.5 mg, po administered as single dose coadministered with 100 mg of ritonavir by high-pressure liquid chromatography-tandem mass spectrometry/mass spectrometry method; type: ADME, organism-based; details: read-out: Drug uptake
In short: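 Ritonavir 100 mg was given 10 h before and with one oral dose of BILR 355 in PEG solution. Urine was collected by weight as predose blank, then 0-6, 6-24 and 24-72 h, stored at −20°C and assayed by LC-MS/MS. fe = unchanged drug excreted (Ae) as a percentage of dose. Line 50: high-fat breakfast 30 min before dosing.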

[23] = Apparent volume of distribution at steady state in healthy human at 12.5 mg, po administered as single dose; type: ADME, organism-based; details: in vivo, read-out: Vss/F; in short: as §3
[24] = Apparent volume of distribution in terminal phase in healthy human at 62.5 mg, po administered as single dose coadministered with 100 mg of ritonavir; type: ADME, organism-based; details: in vivo, read-out: Vz/F; in short: as §1
Homo sapiens [25] = assay: Toxicity in high fat fed healthy human assessed as occurrence of fatigue at 50 mg, po administered as single dose coadministered with 100 mg of ritonavir; type: organism-based; details: in vivo
[26] = Apparent volume of distribution at steady state in healthy human at 50 mg, po administered as single dose coadministered with 100 mg of ritonavir; type: ADME, organism-based; details: in vivo, read-out: Vss/F; in short: as §1
[27] = AUC (0 to infinity) in healthy human at 5 mg, po administered as single dose coadministered with 100 mg of ritonavir; type: ADME, organism-based; set-up: dose 5 mg, time infinity, route oral; details: plasma; in short: as §2
Homo sapiens [28] = assay: Toxicity in healthy human assessed as occurrence of herpes simplex at 75 mg, po administered as single dose relative to control; type: organism-based; details: in vivo
Homo sapiens [29] = assay: Toxicity in healthy human assessed as occurrence of maculopapular rash at 25 mg, po administered as single dose coadministered with 100 mg of ritonavir; type: organism-based; details: in vivo
[30] = Apparent oral clearance in healthy human at 62.5 mg, po administered as single dose coadministered with 100 mg of ritonavir; type: ADME, organism-based; details: in vivo; in short: as §2
[31] = AUC (0 to last) in healthy human at 25 mg, po administered as single dose coadministered with 100 mg of ritonavir; type: ADME, organism-based; set-up: dose 25 mg, route oral, time 0 - last; details: plasma; in short: as §2
Homo sapiens [32] = assay: Toxicity in healthy human assessed as occurrence of maculopapular rash at 75 mg, po administered as single dose coadministered with 100 mg of ritonavir; type: organism-based; details: in vivo
[33] = Mean residence time in healthy human at 25 mg, po administered as single dose coadministered with 100 mg of ritonavir; type: ADME, organism-based; details: in vivo
Homo sapiens [34] = assay: AUC (0 to infinity) in healthy human at 75 mg, po administered as single dose; type: ADME, organism-based, Plasma; set-up: dose 75 mg, route oral, time infinity; details: in vivo; in short: as §3

CCN1c2ncc(CCOc3cc[n+]([O-])c4ccccc34)cc2C(=O)N(C)c2cccnc21 [BILR 355]
Vd/F [1]: 104 L
Activity (Homo sapiens [2]): 0%
Activity (Homo sapiens [3]): 0%
Activity (Homo sapiens [4]): 0%
CL/F [5]: 138 mL/min
AUC(0-t) [6]: 763 ng·h/mL
Ratio (Homo sapiens [7]): 3.3
CL/F [8]: 131 mL/min
half-life [9]: 11 h
AUC(0-t) [10]: 406 ng·h/mL
Activity (Homo sapiens [11]): 0%
Tmax [12]: 0.667 h
Tmax [13]: 6 h
half-life [14]: 9.73 h
AUC(0-t) [15]: 7970 ng·h/mL
Activity (Homo sapiens [16]): 0%
MRT [17]: 24.8 h
MRT [18]: 2.95 h
Ratio (Homo sapiens [19]): 5.4
CL renal [20]: 7.3 mL/min
Activity (Homo sapiens [21]): 0%
dose excreted [22]: 4.58%
Vd/F [23]: 1460 L
Vd/F [24]: 118 L
Activity (Homo sapiens [25]): 16.7%
Vd/F [26]: 125 L
AUC(0-inf) [27]: 707 ng·h/mL
Activity (Homo sapiens [28]): 0%
Activity (Homo sapiens [29]): 16.7%
CL/F [30]: 141 mL/min
AUC(0-t) [31]: 4140 ng·h/mL
Activity (Homo sapiens [32]): 0%
MRT [33]: 18.1 h
AUC (Homo sapiens [34]): 779 ng·h/mL
